From PubChem BioAssay
Sampled rows, rich in hits. Any-hit rate of the full collection: about 3.3%.
Measles CPE = protection of cells from measles virus | Measles virus-infected cells, CPE protection, absorbance | protection (pct of control), % at 4 µM | 1.5% of 140,000 active; in the data active means protection mostly above about 24%, no sharp cut-off; inactive means mostly below about 26%
HUVEC tox IL1B = toxic to HUVEC cells under IL-1B stimulation; HUVEC cell count loss, Hoechst imaging, IL-1B stimulated; 0.41% of 94,000 active; AID 845; cell count reduction, % at 2 µM;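 active means cell count reduction more than 3 SD above the screen-wide mean, cut at about 70% in these data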;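 further: normalized per plate to untreated control cells as the no-loss baseline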
Rev-RRE block = inhibitors of HIV-1 Rev-RRE RNA interaction | 0.79% of 97,000 active | inhibition, % at 8 µM | Rev peptide-RRE RNA binding, FRET | AID 704 | P05866;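 active means inhibition above the screen-wide mean plus 3 SD, cut at about 35% in these data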;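 further: 0% = median DMSO wells and 100% = median Neomycin B control wells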
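Assay system: Labelled RRE RNA duplex and labelled Rev peptide | Times: 5 min preincubation and 15 min binding, 25 °C | Detection: FRET, ex 480 nm, em 540 and 671 nm | Evaluation: % inhibition of FRET ratio versus controls | Benchmarks: DMSO wells as 0% and neomycin B wells as 100% inhibition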
FAK blocker = FAK (human) kinase inhibition | AID 727 | inhibition, %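 (tested at 7 µM)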 | Q05397 | biochemical FAK kinase activity assay | 0.84% of 97,000 active;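 further: 0% = DMSO and 100% = reference compound high control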
Target sequence (Q05397 whole entry, looked up): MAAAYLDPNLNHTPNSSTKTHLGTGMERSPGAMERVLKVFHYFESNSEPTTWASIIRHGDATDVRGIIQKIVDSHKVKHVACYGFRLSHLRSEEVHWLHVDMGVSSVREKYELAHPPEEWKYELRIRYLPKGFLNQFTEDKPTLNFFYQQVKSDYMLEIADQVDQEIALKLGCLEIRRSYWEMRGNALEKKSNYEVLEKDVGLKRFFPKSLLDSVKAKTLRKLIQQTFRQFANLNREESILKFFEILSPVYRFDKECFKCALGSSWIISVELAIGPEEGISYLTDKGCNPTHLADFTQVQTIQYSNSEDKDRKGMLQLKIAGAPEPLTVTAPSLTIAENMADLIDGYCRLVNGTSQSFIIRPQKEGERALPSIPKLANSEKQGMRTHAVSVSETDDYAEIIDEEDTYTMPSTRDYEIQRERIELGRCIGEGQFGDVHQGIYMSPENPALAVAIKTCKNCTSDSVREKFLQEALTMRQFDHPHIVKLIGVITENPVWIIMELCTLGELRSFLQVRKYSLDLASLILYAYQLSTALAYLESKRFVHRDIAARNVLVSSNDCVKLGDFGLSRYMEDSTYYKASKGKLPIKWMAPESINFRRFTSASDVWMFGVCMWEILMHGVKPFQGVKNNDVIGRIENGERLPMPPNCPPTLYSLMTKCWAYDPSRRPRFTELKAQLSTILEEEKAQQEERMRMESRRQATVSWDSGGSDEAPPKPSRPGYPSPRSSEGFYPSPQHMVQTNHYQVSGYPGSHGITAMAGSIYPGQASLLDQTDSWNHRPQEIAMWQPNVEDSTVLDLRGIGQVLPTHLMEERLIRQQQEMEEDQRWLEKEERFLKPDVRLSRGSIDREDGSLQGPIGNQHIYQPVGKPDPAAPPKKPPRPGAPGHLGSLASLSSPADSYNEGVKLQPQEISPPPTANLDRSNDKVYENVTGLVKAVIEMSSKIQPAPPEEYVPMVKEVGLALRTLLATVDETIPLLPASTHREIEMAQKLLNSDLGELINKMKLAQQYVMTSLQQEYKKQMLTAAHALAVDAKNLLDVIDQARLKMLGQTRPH
NFkB transloc pot = enhances IL-1B driven NFkB nuclear translocation | HUVEC IL-1B NFkB p65 nuclear translocation imaging | activation, % at 2 µM | 0.3% of 94,000 active | AID 819;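 active means activation above 40%, about the mean plus 3 SD, also judged a hit on visual image review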;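 further: percent activation is computed from the nuclear over cytoplasmic p65 intensity ratio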
NFkB transloc inh = blocks IL-1B driven NFkB nuclear translocation in HUVEC cells; 0.43% of 94,000 active; AID 796; HUVEC IL-1B NFkB p65 nuclear translocation imaging; inhibition, % at 2 µM;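 active means inhibition above about 30% together with a positive call from visual inspection of the well image, limit read from the data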;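 further: nuclear over cytoplasmic p65 intensity ratio measured by imaging; 0% = IL-1B stimulated DMSO wells and 100% = unstimulated DMSO wells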
FAK inh conf = FAK (human) inhibition confirmed. shares compounds with FAK blocker. FAK kinase biochemical inhibition assay. inhibition, % at 7 µM. 28% of 750 active
* marks the source's active call; other numbers are inactive results; x = not tested or not shown; [ ] = remark or other dose. Unless noted, no stated cut-off is given here; in the data, active means inhibition above about 19%; inactive means the rest.

SMILES | Measles CPE | HUVEC tox IL1B | Rev-RRE block | FAK blocker | NFkB transloc pot | NFkB transloc inh | FAK inh conf
COC(=O)c1c(NC(=O)Cc2cccs2)sc2c1CCCC2 | 27 | 8 | 16 | 21* | 1 | -1 | 8
O=C(N/N=C/c1ccc(F)cc1)c1cc(-c2ccco2)nc2ccccc12 | 6 | x | -176 | 72* | x | x | 45*
O=C(CSc1ccc2c(c1)OCCO2)NC(=O)Cc1ccccc1 | 5 | x | x | x | x | x | x
Cc1ccc2c(c1)CCCN2C(=O)c1ccoc1C | 7 | x | x | x | x | x | x
CC(C)(C)c1ccc(C(=O)N2CCC(=O)N(C(CO)Cc3ccccc3)CC2)cc1 (stereo not given) | 8 | x | x | x | x | x | x
CCc1ccc(/C=C2\CN(CC)Cc3c2nc2ccccc2c3C(=O)O)cc1 | 4 | -16 | 40* | 51* | 10 | -10 | 8
CC(C)(C)c1nc(SCC(=O)Nc2ccc3c(c2)OCCO3)c2ccccc2n1 | 22 | -27 | -4 | 19* | 6 | -6 | 8
Cc1cc(C)cc(NC(=O)CSc2nc(N)c(NC(=O)c3cccs3)c(=O)[nH]2)c1 | 18 | x | x | x | x | x | x
COc1ccc(-c2nc(-c3cccs3)c(-c3cccs3)[nH]2)cc1OC | 20 | x | 12 | 22* | x | x | 23*
Cc1nnn(C23CC4CC(CC(CC(=O)Nc5ccc(C)c(C)c5)(C4)C2)C3)n1 | 18 | x | x | x | x | x | x
Cc1ccc2nc(/C(C#N)=C\c3ccc(N4CCCCC4)c([N+](=O)[O-])c3)[nH]c2c1 | 14 | -3 | 11 | 24* | 1 | -1 | 18
CCCOC(=O)C1=C(C)NC2=C(C(=O)C(C(=O)OC)C(C)C2)C1c1ccc(N(CC)CC)cc1 (stereo not given) | 3 | 22 | 3 | 9 | 16 | -16 | x
O=[N+]([O-])c1ccc(N/N=C\c2cccn2-c2ccccc2)nc1 | 32 | x | 41* | 30* | x | x | 10
O=C(CSc1nnc(CNc2ccc(F)cc2)n1Cc1ccco1)N1CCCC1 | 13 | x | x | x | x | x | x
O=C(c1ccc2nc(-c3ccco3)c(-c3ccco3)nc2c1)N1CCN(c2ncccn2)CC1 | 1 | -31 | -1 | 55* | 9 | -9 | -3
CC(=O)c1ccc(NC(=O)c2ccc3nc(-c4ccco4)c(-c4ccco4)nc3c2)cc1 | 4 | -5 | -42 | 84* | 12 | -12 | 30*
CC(=O)N(/N=C1\Sc2ccccc2C1=O)c1cccc(C)c1 | 8 | -11 | 8 | 19* | 5 | -5 | 16
O=C(CNC(=O)c1ccco1)NCC(=O)OCc1ccc(Cl)cc1 | 12 | -21 | 3 | 39* | 20 | -20 | 1
O=C(CSc1nnc(CCCN2C(=O)c3cccc4cccc(c34)C2=O)n1-c1ccccc1)N1CCN(CCO)CC1 | 4 | x | x | x | x | x | x
O=C(Nc1ccccc1)/C(=C/c1ccc2c(c1)OCO2)NC(=O)c1ccco1 | 6 | x | x | x | x | x | x
CC(Sc1nc(NCc2ccccc2)nc(N(C)C)n1)C(=O)Nc1ccccc1 (stereo not given) | 9 | 7 | 7 | 22* | -13 | 13 | 10
O=C1c2ccccc2-c2onc3ccc(NCCCn4ccnc4)c1c23 | 7 | 16 | 137*[fluorescence artefact?] | 36* | 14 | -14 | 27*
CCNc1nc(NCC)n2c(SCC(=O)Nc3ccccc3[N+](=O)[O-])nnc2n1 | 3 | x | x | x | x | x | x
O=C(Nc1cccnc1)Nc1ccccc1Cl | 5 | -8 | 10 | 3 | -6 | 6 | x
Cc1ccc(S(=O)(=O)N2CCC(=O)N(CCO)CC2)cc1 | 5 | x | x | x | x | x | x
SMILES | Measles CPE | HUVEC tox IL1B | Rev-RRE block | FAK blocker | NFkB transloc pot | NFkB transloc inh | FAK inh conf
CCOC(=O)CSc1nc(C2CC2)nc2ccccc12 | 12 | -46 | 3 | 67* | -19 | 19 | 65*
CC(C)c1ccc(/C=N/NC(=O)C(=O)NCCCN2CCOCC2)cc1 | 24 | x | x | x | x | x | x
COC(=O)c1ccc(Cn2nc(C)c(Br)c2C)cc1 | 37 | -1 | 11 | 5 | -22 | 22 | x
CSc1nc2ccc3nc(NC(=O)c4cccs4)sc3c2s1 | 4 | 8 | 8 | 40* | -12 | 12 | 26*
Cc1cc(C)c(NC(=O)CC(C)(C)C)c(Cl)c1 | 5 | x | 5 | 73* | x | x | 2
COc1ccccc1NC(=O)c1nn(-c2ccc(Cl)cc2)ccc1=O | 8 | -24 | 0 | 25* | 6 | -6 | 3
CCc1ccc2c(c1)CCCN2C(=O)c1ccccc1C(=O)O | 25 | 7 | 14 | 23* | -7 | 7 | 3
COc1ccc(-c2ncccc2OC(=O)C23CC4CC(CC(C4)C2)C3)cc1OC | 9 | x | x | x | x | x | x
COC(=O)CSc1cc(C)nc2ccc(OC)cc12 | 12 | 10 | 7 | 19* | -8 | 8 | 1
CC(C)(C)c1nc2ccccc2c2nnc(SCC(=O)Nc3nc4ccccc4s3)n12 | 18 | -43 | -4 | 23* | 11 | -11 | 6
Brc1ccc(-c2cn3nc4c(nc3n2)CCCC4)cc1 | 4 | 4 | 25 | 6 | 17 | -18 | x
COc1ccc2c(c1)CC/C(=C\Nc1ccc3c(c1)OCO3)C2=O | 17 | -49 | 32 | 2 | 17 | -17 | x
CCC(C)n1c(NC(=O)c2ccccc2)c(C#N)c2nc3ccccc3nc21 (stereo not given) | x | -57 | 76* | 25* | 12 | -12 | -3
O=c1c(O)c(-c2cccs2)oc2ccccc12 | 5 | -48 | 42* | 23* | 19 | -19 | 12
CCCCCCC(=O)N/N=C1\CCCc2ccccc21 | 5 | x | x | x | x | x | x
CCC1(CC)NC(=O)N(CC(=O)Nc2sc3c(c2C(N)=O)CCC3)C1=O | 31 | -11 | 15 | 28* | 37 | -37 | 6
C/C(N)=C(/C#N)C(=O)CSc1nnc(NC(C)C)s1 | 4 | -43 | -1 | 3 | 8 | -8 | x
Cc1cc(C)cc(NC(=O)C2CCCN2/C=C/C(=O)C(F)(F)F)c1 (stereo not given) | 22 | x | x | x | x | x | x
C=CCn1c(SCC(=O)c2ccc(CNC(C)=O)o2)nc2scc(C3CC3)c2c1=O | 23 | 5 | 6 | 27* | 6 | -6 | 2
CC[N+]1(CC)CC2=Cc3c(ccc4ccccc34)CC2C1 (stereo not given) | 7 | -1 | -3 | 0 | -6 | 6 | x
COc1ccc(-c2nc3ccc(N4CCCC4)cc3c(=O)[nH]2)cc1OC | 14 | 0 | -3 | 28* | 6 | -6 | 10
CC1CC(C)CN(CCOc2cccc(Cl)c2Cl)C1 (stereo not given) | 7 | x | x | x | x | x | x
CCC(CC)c1nnc(NC(=O)c2cc(-c3ccccc3)nc3ccccc23)s1 | 12 | x | x | x | x | x | x
O=c1cc(-c2ccccc2)c2ccccc2[nH]1 | 76* | -8 | 8 | 19* | 4 | -4 | -1
CC(C)(CO)NCC(=O)Nc1cc(C(F)(F)F)cc(NC(=O)CNC(C)(C)CO)c1Cl | 4 | x | x | x | x | x | x
CCOC(=O)CCC(NC(=O)CCCCCCCC(=O)NC(CCC(=O)OCC)C(=O)OCC)C(=O)OCC (stereo not given) | 16 | x | x | x | x | x | x
